Molecular target: Bcl-2-like protein 1 (Homo sapiens, UniProt Q07817)
Experiment: Binding affinity to Bcl-xL by fluorescein-labeled Bak-BH3 peptide competition binding assay
Summary of the method: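 Fluorescence polarization competition on Bcl-xL against a fluorescein-tagged Bak BH3-domain peptide as the reference ligand. Ki is the dissociation constant at equilibrium with the reference ligand. Unlabeled Bak(BH3) peptide and a substituted terphenyl derivative served as positive controls. Bcl-xL values are from duplicate runs.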

Bcl-2-like protein 1, sequence (Q07817 whole entry): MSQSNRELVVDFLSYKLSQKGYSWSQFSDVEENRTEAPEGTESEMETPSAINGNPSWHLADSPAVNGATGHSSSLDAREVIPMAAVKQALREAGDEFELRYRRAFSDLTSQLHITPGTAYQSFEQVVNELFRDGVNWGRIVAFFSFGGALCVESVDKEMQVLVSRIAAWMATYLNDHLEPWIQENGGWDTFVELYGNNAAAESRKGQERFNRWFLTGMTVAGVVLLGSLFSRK

Ki [µM] | Structure (SMILES)
> 100 | CC(=O)O[C@@H]1[C@@H](OC(C)=O)[C@@H](O)[C@H](OC[C@]2(C)[C@@H](OC(C)=O)C[C@H](O)[C@]3(C)[C@H]4CC=C5[C@H]6C[C@](C)(C(=O)O)CC[C@]6(C)CC[C@@]5(C)[C@]4(C)CC[C@@H]23)O[C@H]1C [23-O-[alpha-L-(3',4'-Diacetylrhamnopyranosyl]-3beta-acetylimberbic acid]
> 100 | COC(=O)[C@]1(C)CC[C@]2(C)CC[C@]3(C)C(=CC[C@@H]4[C@@]5(C)[C@@H](O)C[C@H](OC(C)=O)[C@@](C)(CO[C@@H]6O[C@@H](C)[C@H](OC(C)=O)[C@@H](O)[C@H]6O)[C@@H]5CC[C@]43C)[C@H]2C1 [23-O-[alpha-L-(4'-Acetylrhamnopyranosyl]-3beta-acetylimberbic acid 29-methyl ester]
> 100 | CC(=O)O[C@@H]1[C@@H](O)[C@@H](O)[C@H](OC[C@]2(C)[C@@H](OC(C)=O)C[C@H](O)[C@]3(C)[C@H]4CC=C5[C@H]6C[C@](C)(C(=O)O)CC[C@]6(C)CC[C@@]5(C)[C@]4(C)CC[C@@H]23)O[C@H]1C [23-O-[alpha-L-(4'-Acetylrhamnopyranosyl]-3beta-acetylimberbic acid]
